ChEMBL document CHEMBL1124769, “Retinobenzoic acids. 5. Retinoidal activities of compounds having a trimethylsilyl or trimethylgermyl group(s) in human promyelocytic leukemia cells HL-60” (1990)

Legend:
[1] = test system: HL-60; assay: Ability to induce differentiation of human promyelocytic leukemia cell line HL-60 to mature granulocytes.; type: functional; settings: for EC50: read-out: ED50 (the source's name)
How it was run: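 HL-60 cells in RPMI1640 with 5% FCS, penicillin G and streptomycin, at 37 °C in 5% CO2. Seeded at ~8 × 10^4 cells/mL and exposed 4 days to compound from a 0.2 mM ethanol stock (final ethanol <0.5%, ethanol-only controls). Read by Wright-Giemsa differential counts and NBT reduction (0.2% NBT plus TPA, 20 min, 37 °C), ≥200 cells each. ED50 from NBT data (van der Waerden method).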

[2] = test system: HL-60; assay: Relative activity against human promyelocytic leukemia HL-60 cells.; type: functional
How it was run: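 Relative activity was computed as ED50 of retinoic acid ÷ ED50 of test compound × 100. Both ED50s came from concurrent 4-day HL-60 NBT-reduction differentiation assays spanning 5 orders of magnitude in concentration, each run at least twice. Values are representative ones or means.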

Row | Compound | EC50 [1] | ED50 [1] | Relative activity [2]
1 | N-(3,5-Bis-trimethylgermanyl-phenyl)-terephthalamic acid (Am55G) | – | 42 nM | 15
2 | CC(C)(C)c1cccc(NC(=O)c2ccc(C(=O)O)cc2)c1 | 700 nM | – | 0.32
3 | CC(C)(C)c1cccc(C(=O)/C=C/c2ccc(C(=O)O)cc2)c1 | 160 nM | – | 0.81
4 | 4-[3-(2,5-Bis-trimethylgermanyl-phenyl)-3-oxo-propenyl]-benzoic acid (Ch55G) | – | 0.21 nM | 1000
5 | CC(C)c1cccc(NC(=O)c2ccc(C(=O)O)cc2)c1 | 680 nM | – | –
6 | CC1=C(/C=C/C(C)=C/C=C/C(C)=C/C(=O)O)C(C)(C)CCC1 [TRETINOIN] | 2.4 nM | – | 100
7 | CC(C)(C)c1cc(C(=O)/C=C/c2ccc(C(=O)O)cc2)cc(C(C)(C)C)c1 | – | – | 640
8 | CC(C)(C)c1ccc(C(=O)/C=C/c2ccc(C(=O)O)cc2)cc1 | – | – | 3.9
9 | C[Si](C)(C)c1cc(NC(=O)c2ccc(C(=O)O)cc2)cc([Si](C)(C)C)c1 | 30 nM | – | 13
10 | 4-[3-Oxo-3-(3-trimethylgermanyl-phenyl)-propenyl]-benzoic acid (Ch60G) | – | 40 nM | 4.5
11 | CC(C)(C)c1cccc(/C=C/c2ccc(C(=O)O)cc2)c1 | – | – | 13
12 | C[Si](C)(C)c1cc(C(=O)Nc2ccc(C(=O)O)cc2)cc([Si](C)(C)C)c1 [AMSILAROTENE] | 9.2 nM | – | 52.7

The remaining compounds from weak to strong by EC50 [1], led by results:

Row | EC50 [1] | Compound | ED50 [1] | Relative activity [2]
13 | 170 nM | CCc1ccc(C(=O)/C=C/c2ccc(C(=O)O)cc2)cc1CC | – | –
14 | 85 nM | C[Si](C)(C)c1cccc(NC(=O)c2ccc(C(=O)O)cc2)c1 | – | 2.4
15 | 48 nM | CC(C)(C)c1cc(C(=O)Nc2ccc(C(=O)O)cc2)cc(C(C)(C)C)c1 | – | 5.6
16 | 44 nM | C[Si](C)(C)c1cccc(C(=O)/C=C/c2ccc(C(=O)O)cc2)c1 | – | 1.8
17 | 36 nM | CC(C)(C)c1cc(NC(=O)c2ccc(C(=O)O)cc2)cc(C(C)(C)C)c1 | – | 15
18 | 1 nM | C[Si](C)(C)c1cccc(/C=C/c2ccc(C(=O)O)cc2)c1 | – | 85
19 | 0.79 nM | CC1(C)CCC(C)(C)c2cc(NC(=O)c3ccc(C(=O)O)cc3)ccc21 [TAMIBAROTENE] | – | –
20 | 0.14 nM | C[Si](C)(C)c1cc(C(=O)/C=C/c2ccc(C(=O)O)cc2)cc([Si](C)(C)C)c1 | – | 860
